Results as given in ChEMBL document CHEMBL4406846, “Development of novel multipotent compounds modulating endocannabinoid and dopaminergic systems” (Eur J Med Chem, 2019).
Values after ≈ are worked out from the molar mass of the structure shown. Active and inactive are the calls of the source. The calls are words filed in the database; no cut-off is given here.

Columns and labels:
D(2) dopamine receptor = D(2) dopamine receptor (Homo sapiens, UniProt P14416); test: Displacement of [3H]-spiperone from human D2 receptor expressed in CHO cells co-expressing Galpha16 incubated for 120 mins by liquid scintillation counting method; format: cell-based
Chain of D(2) dopamine receptor (P14416 whole entry): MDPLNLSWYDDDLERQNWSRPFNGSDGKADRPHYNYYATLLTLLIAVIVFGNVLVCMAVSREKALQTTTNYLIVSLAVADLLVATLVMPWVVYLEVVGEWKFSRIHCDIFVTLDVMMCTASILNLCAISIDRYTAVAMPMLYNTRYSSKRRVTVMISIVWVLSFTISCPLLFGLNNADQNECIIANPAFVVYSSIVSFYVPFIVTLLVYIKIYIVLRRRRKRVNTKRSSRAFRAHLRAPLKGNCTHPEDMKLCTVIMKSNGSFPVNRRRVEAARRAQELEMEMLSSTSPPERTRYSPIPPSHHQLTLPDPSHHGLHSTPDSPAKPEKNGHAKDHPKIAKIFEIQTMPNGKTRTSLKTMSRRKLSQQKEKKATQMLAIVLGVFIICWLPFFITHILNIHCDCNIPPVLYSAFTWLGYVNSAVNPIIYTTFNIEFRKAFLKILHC
How it was run: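 Membranes from CHO cells expressing hD2 with Gα16; 2 μg protein/well, 0.08 nM [³H]-spiperone final, 23 °C for 120 min. Stopped by rapid filtration on PEI-soaked GF/B filters, bound radioactivity counted; Ki by Cheng-Prusoff; at least three experiments.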

D(3) dopamine receptor = D(3) dopamine receptor (Homo sapiens, UniProt P35462); test: Displacement of [3H]-spiperone from human D3 receptor expressed in CHO cells co-expressing Galpha16 incubated for 120 mins by liquid scintillation counting method; format: cell-based
Chain of D(3) dopamine receptor (P35462 whole entry): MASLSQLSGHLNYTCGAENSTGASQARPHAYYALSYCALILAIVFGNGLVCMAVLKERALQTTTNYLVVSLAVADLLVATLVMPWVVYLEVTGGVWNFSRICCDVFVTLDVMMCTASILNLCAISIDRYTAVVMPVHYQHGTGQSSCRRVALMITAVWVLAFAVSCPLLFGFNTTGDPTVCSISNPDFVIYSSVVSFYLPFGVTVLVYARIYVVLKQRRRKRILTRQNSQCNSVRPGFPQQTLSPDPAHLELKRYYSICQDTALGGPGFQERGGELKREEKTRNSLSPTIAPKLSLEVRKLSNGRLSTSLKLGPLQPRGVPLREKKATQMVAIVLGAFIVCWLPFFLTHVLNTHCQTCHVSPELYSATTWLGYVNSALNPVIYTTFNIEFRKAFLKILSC

[1] = target: T1, Fatty-acid amide hydrolase 1 (Mus musculus, UniProt O08914); test: Inhibition of FAAH in mouse brain membranes assessed as inhibitory constant using [14C]-AEA as substrate incubated for 15 mins by scintillation counting method; format: cell membranes
T1 sequence (O08914 whole entry): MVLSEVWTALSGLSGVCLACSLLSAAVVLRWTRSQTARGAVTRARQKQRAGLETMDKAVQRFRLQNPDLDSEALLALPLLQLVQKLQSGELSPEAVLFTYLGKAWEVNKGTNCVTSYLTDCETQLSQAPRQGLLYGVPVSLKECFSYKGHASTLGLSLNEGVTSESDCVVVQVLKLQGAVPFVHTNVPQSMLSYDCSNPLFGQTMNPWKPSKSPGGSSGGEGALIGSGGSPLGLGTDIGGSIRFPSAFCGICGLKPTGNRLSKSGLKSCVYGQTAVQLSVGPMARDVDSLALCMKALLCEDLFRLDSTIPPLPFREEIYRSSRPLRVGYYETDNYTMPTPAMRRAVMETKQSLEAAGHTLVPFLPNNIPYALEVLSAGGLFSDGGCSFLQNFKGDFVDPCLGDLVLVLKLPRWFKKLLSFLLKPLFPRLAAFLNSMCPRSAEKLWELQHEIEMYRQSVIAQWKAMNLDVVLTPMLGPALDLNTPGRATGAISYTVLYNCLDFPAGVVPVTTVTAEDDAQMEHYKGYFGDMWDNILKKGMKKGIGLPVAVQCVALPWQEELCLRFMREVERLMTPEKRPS
How it was run: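 Mouse brain incubated with 10 μM [¹⁴C]AEA at 37 °C for 15 min, pH 9.0, compound added to the medium. Stopped with chloroform/methanol 2:1; [¹⁴C]ethanolamine released into the aqueous phase measured. Mean of at least three experiments.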

NIH3T3 = test: Cytotoxicity against mouse NIH/3T3 cells assessed as cell viability incubated for 24 hrs by neutral red uptake based assay; conditions: NIH3T3, 24 h
How it was run: (§1)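 NIH3T3 or U-373-MG cells grown in DMEM with 10% FCS at 37 °C, 5% CO2; compound from DMSO stock diluted in complete medium, 4–100 μM, 24 h. Viability by Neutral Red Uptake (3 h NR loading, acetic acid/ethanol extraction, A540), normalised to % control; IC50 reported. Three experiments in six replicates, Student's t test.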

[2] = Mutagenicity in Salmonella typhimurium TA98 assessed as number of revertants at 5 to 230 uM incubated for 2 days by AMES test; format: toxicity; conditions: salmonella enterica subsp. enterica serovar typhimurium, 48 h
[3] = target: T1, Fatty-acid amide hydrolase 1; test: Inhibition of FAAH in mouse brain membranes using [14C]-AEA as substrate incubated for 15 mins by scintillation counting method; format: cell membranes
[4] = Mutagenicity in Salmonella typhimurium TA100 assessed as number of revertants at 5 to 230 uM incubated for 2 days by AMES test; format: toxicity; conditions: salmonella enterica subsp. enterica serovar typhimurium, 48 h
[5] = Mutagenicity in Salmonella typhimurium TA100 assessed as number of revertants in presence of liver S9 fraction at 5 to 230 uM incubated for 2 days by AMES test; format: toxicity, subcellular; conditions: salmonella enterica subsp. enterica serovar typhimurium, s9, 48 h
[6] = Mutagenicity in Salmonella typhimurium TA98 assessed as number of revertants in presence of liver S9 fraction at 5 to 230 uM incubated for 2 days by AMES test; format: toxicity, subcellular; conditions: salmonella enterica subsp. enterica serovar typhimurium, s9, 48 h
[7] = target: T2, Monoglyceride lipase (Mus musculus) (UniProt O35678); test: Inhibition of MAGL in mouse brain assessed as release of [3H]glycerol using [3H]-2-OG as substrate incubated for 30 mins by scintillation counting method; format: tissue-based
T2 sequence (whole entry): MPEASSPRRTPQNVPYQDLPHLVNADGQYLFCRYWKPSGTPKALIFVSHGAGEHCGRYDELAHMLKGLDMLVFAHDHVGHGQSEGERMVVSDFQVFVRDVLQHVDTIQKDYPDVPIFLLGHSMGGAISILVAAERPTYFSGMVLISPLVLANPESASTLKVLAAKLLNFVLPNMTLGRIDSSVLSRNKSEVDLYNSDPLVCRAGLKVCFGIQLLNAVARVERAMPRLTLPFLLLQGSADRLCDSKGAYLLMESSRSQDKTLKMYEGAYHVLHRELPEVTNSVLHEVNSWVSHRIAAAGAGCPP
How it was run: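 Mouse brain homogenised in 50 mM sodium phosphate pH 8.0 with 0.32 M sucrose, spun sequentially up to 100,000×g. Final supernatant incubated with 10 μM [³H]2-OG at 37 °C for 30 min; stopped with chloroform/methanol and aqueous [³H]glycerol scintillation-counted.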

[8] = target: Cannabinoid receptor 1 (Mus musculus) (UniProt P47746); test: Displacement of [3H]CP55, 940 from mouse brain membrane CB1 receptor
Chain of Cannabinoid receptor 1 (Mus musculus) (P47746 whole entry): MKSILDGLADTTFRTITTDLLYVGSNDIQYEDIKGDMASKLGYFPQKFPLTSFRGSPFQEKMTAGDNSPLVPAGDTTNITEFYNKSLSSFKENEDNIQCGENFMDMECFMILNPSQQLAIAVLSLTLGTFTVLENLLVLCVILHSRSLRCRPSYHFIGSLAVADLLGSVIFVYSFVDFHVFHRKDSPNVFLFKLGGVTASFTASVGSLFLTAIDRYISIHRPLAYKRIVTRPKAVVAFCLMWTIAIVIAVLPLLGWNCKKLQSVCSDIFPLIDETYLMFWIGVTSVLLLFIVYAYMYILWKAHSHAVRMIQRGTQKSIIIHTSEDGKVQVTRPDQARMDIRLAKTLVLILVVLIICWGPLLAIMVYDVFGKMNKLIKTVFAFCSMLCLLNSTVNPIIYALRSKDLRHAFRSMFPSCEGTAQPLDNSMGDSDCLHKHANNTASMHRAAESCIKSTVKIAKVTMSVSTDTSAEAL
How it was run: (§2)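 Mouse brain membrane fraction (18000×g pellet) in 50 mM Tris-HCl, 2 mM Tris-EDTA, 3 mM MgCl2, pH 7.4. Rapid filtration binding with the agonist [³H]CP55,940; nonspecific binding defined with 1 μM unlabelled agonist; compound added directly to the incubation.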

[9] = target: Voltage-gated inwardly rectifying potassium channel KCNH2 (Homo sapiens, UniProt Q12809); test: Inhibition of human ERG expressed in HEK293 cells […] by patch clamp assay; format: cell-based
Chain of Voltage-gated inwardly rectifying potassium channel KCNH2 (Q12809 whole entry): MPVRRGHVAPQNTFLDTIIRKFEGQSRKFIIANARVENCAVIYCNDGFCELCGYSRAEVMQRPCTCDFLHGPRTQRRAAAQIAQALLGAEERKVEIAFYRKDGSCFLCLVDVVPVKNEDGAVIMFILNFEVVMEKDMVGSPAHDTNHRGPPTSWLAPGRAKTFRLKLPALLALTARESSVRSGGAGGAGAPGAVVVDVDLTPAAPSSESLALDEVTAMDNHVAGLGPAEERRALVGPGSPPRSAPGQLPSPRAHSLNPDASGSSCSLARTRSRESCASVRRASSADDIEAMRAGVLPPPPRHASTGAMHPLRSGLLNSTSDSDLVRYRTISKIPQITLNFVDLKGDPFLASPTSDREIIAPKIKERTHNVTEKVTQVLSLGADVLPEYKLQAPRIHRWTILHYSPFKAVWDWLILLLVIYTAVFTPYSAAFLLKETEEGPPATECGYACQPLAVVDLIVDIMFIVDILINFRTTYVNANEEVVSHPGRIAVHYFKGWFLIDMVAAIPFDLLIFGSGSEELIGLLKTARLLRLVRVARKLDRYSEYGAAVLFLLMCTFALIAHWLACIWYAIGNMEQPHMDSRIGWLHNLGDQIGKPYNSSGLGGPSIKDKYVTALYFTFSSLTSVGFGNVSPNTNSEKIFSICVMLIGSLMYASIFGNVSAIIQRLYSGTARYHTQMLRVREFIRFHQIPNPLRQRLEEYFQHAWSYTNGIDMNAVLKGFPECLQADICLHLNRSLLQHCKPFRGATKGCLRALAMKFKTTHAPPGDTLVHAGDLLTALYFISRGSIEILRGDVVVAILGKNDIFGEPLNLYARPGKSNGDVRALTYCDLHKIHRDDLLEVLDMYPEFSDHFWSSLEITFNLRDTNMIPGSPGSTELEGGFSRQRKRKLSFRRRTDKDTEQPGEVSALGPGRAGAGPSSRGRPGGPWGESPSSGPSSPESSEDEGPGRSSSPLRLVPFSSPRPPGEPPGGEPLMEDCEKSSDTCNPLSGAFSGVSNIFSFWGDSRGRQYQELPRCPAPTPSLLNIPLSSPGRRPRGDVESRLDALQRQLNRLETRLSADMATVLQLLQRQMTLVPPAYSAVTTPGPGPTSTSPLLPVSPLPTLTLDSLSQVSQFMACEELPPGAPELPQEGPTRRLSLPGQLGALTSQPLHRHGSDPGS
How it was run: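 HEK293 cells stably expressing hERG under a tetracycline-inducible promoter (10 μg/mL tetracycline for 24, 48 or 72 h). Automated patch clamp, tail current; 0.1, 1 and 10 μM in 0.1% DMSO after 3 min vehicle, 5 min exposure. Residual current vs vehicle gives % inhibition; IC50 estimated; at least two cells.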

[10] = target: Cannabinoid receptor 2 (Mus musculus) (UniProt P47936); test: Displacement of [3H]CP55, 940 from mouse brain membrane CB2 receptor; how it was run: as §2
Chain of Cannabinoid receptor 2 (Mus musculus) (P47936 whole entry): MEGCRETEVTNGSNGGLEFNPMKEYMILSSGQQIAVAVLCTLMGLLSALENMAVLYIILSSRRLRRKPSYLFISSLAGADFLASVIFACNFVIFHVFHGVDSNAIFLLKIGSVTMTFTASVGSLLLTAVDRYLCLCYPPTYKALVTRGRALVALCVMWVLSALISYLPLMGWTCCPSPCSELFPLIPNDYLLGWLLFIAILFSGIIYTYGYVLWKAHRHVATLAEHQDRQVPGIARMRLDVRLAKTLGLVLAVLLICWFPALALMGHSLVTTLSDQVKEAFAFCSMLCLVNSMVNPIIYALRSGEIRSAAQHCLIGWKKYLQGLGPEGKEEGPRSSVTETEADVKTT

[11] = Metabolic stability in human liver microsomes assessed as half life at 5 uM incubated for 60 mins by UV-Vis spectrophotometry; format: ADME, Microsome
[12] = Metabolic stability in rat liver microsomes assessed as half life at 5 uM incubated for 60 mins by UV-Vis spectrophotometry; format: ADME, Microsome
IMR-32 [13] = test: Antiinflammatory activity in human IMR32 cells assessed as reduction in LPS-induced NF-kappaB-DNA binding at 0.5 and 1 uM preincubated for 24 hrs followed by LPS stimulation and measured after 30 mins by ELISA; format: functional, cell-based
How it was run: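 IMR 32 cells pre-treated 24 h at 0.5 and 1 μM, then challenged with 100 μg/mL LPS for 30 min; NF-κB p65 binding of nuclear extracts to the DNA consensus sequence measured. Mean ± SEM of 3 independent experiments.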

U373 MG = test: Cytotoxicity against human U373MG cells assessed as cell viability incubated for 24 hrs by neutral red uptake based assay; parameters: species or system U-373MG ATCC; how it was run: as §1
[14] = Metabolic stability in human liver microsomes assessed as apparent decay constant at 5 uM incubated for 60 mins by UV-Vis spectrophotometry; format: ADME, Microsome; conditions: 1 h
[15] = Metabolic stability in rat liver microsomes assessed as apparent decay constant at 5 uM incubated for 60 mins by UV-Vis spectrophotometry; format: ADME, Microsome; conditions: 1 h
IMR-32 [16] = test: Cytotoxicity against human IMR32 cells at 0.1 to 50 uM incubated for 24 hrs by LDH release assay; format: cell-based; conditions: imr-32, 24 h
How it was run: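 IMR 32 cells exposed 24 h to 0.1, 0.5, 1, 5, 10 and 50 μM; LDH release expressed as percent of maximal release from Triton X-100-treated cells (100%). Samples run at least in triplicate, mean ± SD.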

[17] = Solubility of compound in DMSO at pH 3 incubated for […] by HPLC/UV/DAD analysis; format: physicochemical
How it was run: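 10 mM DMSO stock diluted to 250 μM (2.5% DMSO) in 50 mM acetic acid (pH 3.0) or 50 mM PBS (pH 7.4). Shaken 24 h at 25 °C, filtered, diluted 1:2 and quantified by HPLC-UV at 254 nm against a 250 μM standard; triplicate average.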

[18] = Metabolic stability in human liver microsomes assessed as intrinsic clearance at 5 uM incubated for 60 mins by UV-Vis spectrophotometry; format: ADME, Microsome; conditions: read-out: CLH
IMR-32 [19] = test: Antiinflammatory activity in human IMR32 cells assessed as reduction in LPS-induced NF-kappaB-DNA binding at 0.5 and 1 uM preincubated for 24 hrs followed by LPS stimulation and measured after 30 mins by immunoblot analysis; format: functional, cell-based
[20] = Retention time of compound in human liver microsomes incubated for 30 mins by HPLC analysis; format: ADME, Microsome; conditions: 0.5 h
[21] = Metabolic stability in rat liver microsomes assessed as intrinsic clearance at 5 uM incubated for 60 mins by UV-Vis spectrophotometry; format: ADME, Microsome; conditions: read-out: CLH
[22] = Chemical stability of compound in DMSO assessed as remaining compound at pH 3 incubated for 24 hrs by HPLC/UV/DAD analysis; format: physicochemical; conditions: read-out: Stability
How it was run: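 Samples at 250 μM (2.5% DMSO) in 50 mM acetic acid, pH 3.0, held 24 h at 25 °C. HPLC/UV/DAD peak area at 254 nm after 24 h divided by area at T0 × 100; triplicate average.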

Compound | Ki (D(2) dopamine receptor) | Ki (D(3) dopamine receptor) | Ki [1] | IC50 (NIH3T3) | IC50 [3] | IC50 [9] | further results
NC(=O)c1ccn(-c2cccc(OC(=O)NCCN3CCN(c4ccccc4)CC3)c2)c1 | 186 nM | 105 nM | 16 nM | 5 µM | 58 nM | 5300 nM | Activity [2]: Non-Toxic; Activity [4]: Non-Toxic; Activity [5]: Non-Toxic; Activity [6]: Non-Toxic; inhibition [7]: inactive; inhibition [8]: inactive; inhibition [10]: inactive
Cc1cc(C(N)=O)c(-c2cccc(OC(=O)NCCN3CCN(c4ccccc4)CC3)c2)[nH]1 |  |  | 50 nM |  | 195 nM |  | 
NC(=O)c1ccn(-c2cccc(NC(=O)NCCN3CCN(c4ccccc4)CC3)c2)c1 |  |  | 420 nM |  | 1600 nM |  | 
Cc1cc(C(N)=O)c(-c2cccc(OC(=O)NCCCN3CCN(c4ccccc4)CC3)c2)o1 | 29 nM | 19 nM | 16 nM |  | 62 nM | 1100 nM | 
Cc1cc(C(N)=O)c(-c2cccc(OC(=O)NCCN3CCN(c4ccccc4)CC3)c2)s1 | 214 nM | 148 nM | 6.88 nM |  | 26 nM | 280 nM | 
NC(=O)c1ccn(-c2cccc(OC(=O)NCCCCCCc3ccccc3)c2)c1 |  |  |  | 75 µM |  |  | half-life at 5 µM [11]: 27.8 min; half-life at 5 µM [12]: 50.3 min; Activity (IMR-32 [13]): Active; IC50 (U373 MG): 50 µM; K [14]: 0.02496 ×10⁻¹ /min; K [15]: 0.01379 ×10⁻¹ /min; Activity (IMR-32 [16]): Non-Toxic; solubility [17]: 465 µM (≈ 189 µg/mL); microsomal CLint at 5 µM [18]: 41.6 µL/min/mg; Activity (IMR-32 [19]): Active; Retention_time [20]: 13.72 min; microsomal CLint at 5 µM [21]: 23.4 µL/min/mg; remaining at 24 h [22]: 92.1%
